The Kd is the concentration at which binding is half-saturated. Broadly, the IC50 is the concentration needed to halve the response being measured. A high value points to weaker potency. The ΔTm is the shift of the melting midpoint relative to a reference.

Calls of active or inactive are those of the source. No cut-off for these calls is given here. Where only a bound is given, the exact number is not on record here.

Series [1] relates to HeLa. Nature of the series: Binding affinity to (CUG)960 RNA (unknown origin) expressed in human HeLa cells assessed as foci dispersion at 20 to 50 uM after 36 hrs by confocal microscopic analysis. The series is classed as cell-based. Summed up: (§1)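 HeLa cells, about 120,000 per well on coverslips, were transfected after 1 day with 500 ng DMPK-CTG960 plasmid (CTG0 plasmid for control cells). Ligand was given at 20, 35 or 50 μM for 36 h. Cells were then fixed and foci stained by FISH with Cy3-(CAG)10, with TO-PRO-3 nuclear stain. Confocal excitation was 405 nm (acridine ligand uptake), 555 nm (Cy3) and 639 nm (TO-PRO-3). Over 100 cells were scored for foci; two-tailed Student t test.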

The nature of series [2]: Binding affinity to 5'-TAMRA-labeled (CUG)6 RNA (unknown origin) by fluorescence titration assay. Summed up:
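Steady-state fluorescence titration. Ligand was titrated into 5'-TAMRA-(CUG)6 in 1X PBS, and the drop in TAMRA emission was followed. Normalized intensity was plotted against ligand concentration to give a binding isotherm, which was fitted for KD.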

Series [3] can be described thus: Inhibition of biotin-labeled (CUG)12 RNA (unknown origin)-MBNL1 interaction by SPR analysis. Summed up: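 SPR in 1X PBS with Tween-20 and excess competitor tRNA. Biotinylated (CUG)12 was immobilized on a streptavidin chip and pre-incubated with ligand at varied concentrations to steady-state RU over 150 s. Then 0.65 μM MBNL1 was injected with ligand at the same concentration. Maximum RU at 150 s was converted to % (CUG)12 bound, normalized to the no-ligand value, and fitted for apparent IC50.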
For orientation: Surface plasmon resonance follows binding to a sensor surface in real time, without labels.

Series [4] is described as follows: Drug uptake in nucleus of human HeLa cells expressing (CUG)960 RNA at 35 uM after 36 hrs by confocal microscopic analysis. The series is classed as ADME, cell-based. Summed up:
as §1

For series [5], the system named is Nucleic Acid. The series is described as follows: Binding affinity to (CUG)12 RNA (unknown origin) assessed as change in melting temperature at 1 equiv treated in 5% DMSO by thermal denaturation assay. It counts as nucleic-acid assay.
Series [6] is described as follows: Cytotoxicity against human HeLa cells assessed as cytotoxicity up to 75 uM after 24 hrs by sulforhodamine B assay. A general note: The SRB assay estimates cell density from bound dye.
For series [7], the system named is HeLa. The series is described as follows: Drug uptake in human HeLa cells expressing (CUG)960 RNA at 35 uM after 36 hrs by confocal microscopic analysis. The series is classed as ADME, cell-based. Summed up:
as §1

Series [8] relates to Nucleic Acid. The series is described as follows: Binding affinity to (CUG)12 RNA (unknown origin) assessed as change in melting temperature at 1 equiv treated in aqueous solution by thermal denaturation assay. It counts as nucleic-acid assay. Particulars: unidentified.
Series [9] deals with Nucleic Acid. Nature of the series: Binding affinity to (CUG)12 RNA (unknown origin) assessed as change in melting temperature by thermal denaturation assay. The series is classed as nucleic-acid assay.
Series [10] can be described thus: Drug uptake in human HeLa cell nuclear membrane expressing (CUG)960 RNA coexpressing GFP-tagged MBNL1 at 50 uM after 3 to 10 hrs by live cell microscopic analysis. It counts as ADME, cell membranes. Summed up: (§2)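 HeLa cells co-transfected with DMPK-CTG960 and GFP-MBNL1 plasmids were grown on a gridded dish so each cell could be relocated by DIC. Ligand was added to 50 μM final. Time-lapse confocal images of GFP-MBNL1 foci and acridine fluorescence were taken before addition and at 3, 6 and 10 h. At 10 h, Z-stacks of 1 μm slices through the whole cell were taken. Untreated cells were imaged the same way.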

Series [11] relates to HeLa. The series is described as follows: Binding affinity to (CUG)960 RNA (unknown origin) expressed in human HeLa cells coexpressing GFP-tagged MBNL1 assessed as MBNL1 foci dispersion throughout nucleus at 50 uM after 3 to 10 hrs by live cell microscopic analysis. It counts as cell-based. Summed up: as §2
A short description of series [12]: Drug uptake in human HeLa cell membrane expressing (CUG)960 RNA coexpressing GFP-tagged MBNL1 at 50 uM after 3 to 10 hrs by live cell microscopic analysis. The series is classed as ADME, cell-based. Summed up:
as §2

Series [13] deals with HeLa. The series is described as follows: Binding affinity to (CUG)960 RNA (unknown origin) expressed in human HeLa cells coexpressing GFP-tagged MBNL1 assessed as MBNL1 foci dispersion throughout nucleus at Z-plane of cells at 50 uM after 10 hrs by live cell microscopic analysis. It counts as cell-based. The note with it: unidentified. Summed up: as §2
The nature of series [14]: Inhibition of (CUG)12 RNA (unknown origin)-MBNL1 interaction after 10 to 15 mins.

`CNC(=O)c1ccc2nc3ccccc3c(NCCCCNc3nc(N)nc(N)n3)c2c1`: the outcome with HeLa [1] was inactive. The compound further registered a Kd in series [2] of 66 µM. The IC50 in series [3] turned out to be 293 µM. The Drug uptake result (in series [4]; with HeLa [7]) was “Not Active” in each case. For the same compound, the ΔTm in the series with Nucleic Acid [5] was 1.8 °C. Besides, the cytotoxicity at 24 h in [6] was less than 20%.

For the compound `Nc1nc(N)nc(NCCCCNc2c3ccccc3nc3c(C(=O)NCCNCCNCCNC(=O)c4cccc5c(NCCCCNc6nc(N)nc(N)n6)c6ccccc6nc45)cccc23)n1`, the outcome with HeLa [1] was inactive. In addition, binding in series [2] was put at a Kd of 4.8 µM. For the same compound, the ΔTm with Nucleic Acid [8] was 8.4 °C. Half-maximal inhibition in series [3] (IC50) required 5 µM. The Drug uptake result (in [4]; in the series with HeLa [7]) was “Not Active” each time.

Turning to `CC(=O)NCCCNCCCNCCCNC(=O)c1cccc2c(NCCCCNc3nc(N)nc(N)n3)c3ccccc3nc12`, the ΔTm with Nucleic Acid [9] came to 2.5 °C. Further, the IC50 in series [3] stood at 15 µM.

Turning to `Nc1nc(N)nc(NCCCCNc2c3ccccc3nc3c(C(=O)NCCNCCNCCNCCNC(=O)c4cccc5c(NCCCCNc6nc(N)nc(N)n6)c6ccccc6nc45)cccc23)n1`, binding in series [2] was put at a Kd of 3.8 µM. Besides, the ΔTm in the series with Nucleic Acid [8] came to 9.6 °C. Moreover, in [3], the IC50 is 6 µM.

Turning to `Nc1nc(N)nc(NCCCCNc2c3ccccc3nc3ccc(C(=O)NCCOCCOCCNC(=O)c4ccc5nc6ccccc6c(NCCCCNc6nc(N)nc(N)n6)c5c4)cc23)n1`, the Kd in series [2] came out at 23 µM. The IC50 in [3] was 18 µM. Moreover, the ΔTm with Nucleic Acid [5] came to 2.7 °C.

`Nc1nc(N)nc(NCCCCNc2c3ccccc3nc3ccc(C(=O)NCCOCCOCCOCCOCCOCCNC(=O)c4ccc5nc6ccccc6c(NCCCCNc6nc(N)nc(N)n6)c5c4)cc23)n1` registered an IC50 in series [3] of 43 µM.

With `Nc1nc(N)nc(NCCCCNc2c3ccccc3nc3ccc(C(=O)NCCCNCCCCCCCCNCCCNC(=O)c4ccc5nc6ccccc6c(NCCCCNc6nc(N)nc(N)n6)c5c4)cc23)n1`, the outcome with HeLa [1] was inactive. For the same compound, the Drug uptake entry (in [4]; with HeLa [7]) was “Active” each time.

On to `Nc1nc(N)nc(NCCCCNc2c3ccccc3nc3c(C(=O)NCCCNCCCNCCCNC(=O)c4cccc5c(NCCCCNc6nc(N)nc(N)n6)c6ccccc6nc45)cccc23)n1`, for which the outcome in the series with HeLa [1], in the series on HeLa [11] and with HeLa [13] was Active. Besides, the Kd in series [2] turned out to be 0.32 µM. The ΔTm in the series on Nucleic Acid [8] was determined as 9.3 °C. Also, the Drug uptake result (in series [10]; in [4]; in series [12]; with HeLa [7]) was “Active” each time. The same compound yielded an IC50 in series [3] of 1.1 µM. Further, in series [6], the cytotoxicity at 24 h is less than 20%.

With `COc1ccc2nc3cc(Cl)ccc3c(NCCCCNc3nc(N)nc(N)n3)c2c1`, in [14], the IC50 worked out at 46 µM.

For `Nc1nc(N)nc(NCCCCNc2c3ccccc3nc3ccc(C(=O)NCCCOCCOCCOCCCNC(=O)c4ccc5nc6ccccc6c(NCCCCNc6nc(N)nc(N)n6)c5c4)cc23)n1`, in series [2], the Kd was 75 µM. In series [3], this compound yielded an IC50 of 28 µM.

`Nc1nc(N)nc(NCCCCNc2c3ccccc3nc3c(C(=O)NCCOCCOCCOCCOCCOCCNC(=O)c4cccc5c(NCCCCNc6nc(N)nc(N)n6)c6ccccc6nc45)cccc23)n1` registered an IC50 in series [3] of 37 µM. For the same compound, the ΔTm with Nucleic Acid [5] came out at 1.8 °C.

The record behind these values is ChEMBL document CHEMBL3102820, “Developing bivalent ligands to target CUG triplet repeats, the causative agent of myotonic dystrophy type 1” (J Med Chem, 2013).
